# High-throughput results from PubChem.
# The list is not random: actives were taken first. Their share in the collection is about 1.5%.
# INS-1E GSIS act: primary screen for activators of insulin secretion dependent on glucose, INS-1E cells, GLuc reporter luminescence; INS-1E GLuc reporter insulin secretion, 2-3 h; activation, % at 16.6 µM; 370,000 tested, 0.61% active;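 active means lowest replicate activation of at least 40%, so every replicate reaches that level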;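 further: 0% = median of neutral control wells and 100% = median of IBMX positive control wells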
# PDI inh: PDI (human) enzyme inhibition. P07237. PDI insulin aggregation turbidity, A650, 90 min. inhibition, % at 10 µM. 350,000 tested, 0.052% active. AID 588391;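 active means mean inhibition across replicates of 30% or more, whatever share of single replicates reach that level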
# SIRT5 block: inhibitors of human sirtuin-5 desuccinylase; Q9NXA8; Purified SirT5, succinyl-peptide AMC, trypsin-coupled fluorescence; inhibition, % at 15 µM; 330,000 tested, 1.1% active; AID 652115; in the data active means inhibition above about 15%
# ERp5 inh: blocks human ERp5 reductase activity on insulin | Q15084 | ERp5 insulin aggregation, absorbance 650 nm, 90 min | inhibition, % at 9.99 µM | 350,000 tested, 0.05% active | AID 651711;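 active means mean replicate inhibition above about 25%, with every replicate also reaching it, limit read from the data, passing the limit was not always enough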
# Target sequence (Q15084 whole entry, looked up): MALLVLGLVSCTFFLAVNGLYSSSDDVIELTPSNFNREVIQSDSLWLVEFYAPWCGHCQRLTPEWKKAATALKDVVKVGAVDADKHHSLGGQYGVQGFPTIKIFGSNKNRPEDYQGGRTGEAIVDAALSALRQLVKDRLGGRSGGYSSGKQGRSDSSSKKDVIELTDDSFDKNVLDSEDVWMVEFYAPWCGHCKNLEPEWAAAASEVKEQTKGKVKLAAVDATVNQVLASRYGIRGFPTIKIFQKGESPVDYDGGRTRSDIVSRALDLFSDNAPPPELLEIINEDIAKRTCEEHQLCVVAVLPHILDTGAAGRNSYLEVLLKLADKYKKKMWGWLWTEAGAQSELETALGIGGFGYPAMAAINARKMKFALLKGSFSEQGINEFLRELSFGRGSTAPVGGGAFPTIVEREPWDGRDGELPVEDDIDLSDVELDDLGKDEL
# S100A4 MyoIIA: S100A4-myosin IIA interaction inhibition | 360,000 tested, 0.14% active | inhibition, % at 10.7 µM | S100A4/TAMRA-MyoIIA peptide fluorescence polarization | P26447;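 active means mean inhibition of at least 70% across replicates, with every replicate also reaching that level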
# Target sequence (P26447 whole entry, looked up): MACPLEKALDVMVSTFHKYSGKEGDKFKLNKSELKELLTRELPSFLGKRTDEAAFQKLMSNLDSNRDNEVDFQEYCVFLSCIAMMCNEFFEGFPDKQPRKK
#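 Material: S100A4 monomer (human). Medium: Calcium-containing HEPES buffer, pH 7.2. Probe or stimulus: labelled myosin peptide probe, 5 nM. Compound dosing: one concentration per compound. Timing: polarization read 5 min after assay mix addition, stable 5–60 min. Benchmarks: DMSO as neutral control, TFP as positive control.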
# * hit, by the source's call; x = not tested or not shown; ! = not confirmed by another sample.
SMILES,INS-1E GSIS act,PDI inh,SIRT5 block,ERp5 inh,S100A4 MyoIIA
Cc1cccc(Cn2c(N(C)Cc3ccccc3)nc3c2c(=O)[nH]c(=O)n3C)c1,x,-5,-1,0,-3
O=C(CCC(=O)Nc1cccc(Cl)c1)N/N=C/c1cc([N+](=O)[O-])ccc1O,-1,-9,15*,-3,-17
CCN(CCCNC(=O)C1CCC(=O)N1Cc1ccc(C)cc1)c1cccc(C)c1 (stereo not drawn),-44,2,17*,-10,1
COc1ccc(-n2c(C)cc(C)c(C(C)=O)c2=S)cc1,x,-5,27*,6,-22
CC(C)(C)OC(=O)N1CCC[C@H]1c1nnc(SCc2cccc(Cl)c2)o1,-15,-2,23*,-2,2
CC(C)C#Cc1ccc2c(c1)O[C@@H](CN(C)Cc1ccccn1)[C@H](C)CN([C@H](C)CO)S2(=O)=O,-14,x,19*,3,-3
CCOC(=O)[C@@H]1[C@H]2COc3cc(OC)ccc3[C@@H]2N2C(=O)N(c3cccc(C)c3)C(=O)[C@]12C,-27,3,x,-4,87*
COc1ccc(CN2C(=O)C3C4C=CC(C4)C3C2=O)cc1 (stereo not drawn),-9,-1,2,2,1
CC(C)CC#Cc1ccc2c(c1)O[C@@H](CN(C)S(=O)(=O)c1cccc(F)c1)[C@H](C)CN([C@@H](C)CO)S2(=O)=O,-36,x,17*,0,-20
COc1ccc(CN(C)C[C@H]2Oc3c(NC(=O)NC(C)C)cccc3C(=O)N([C@H](C)CO)C[C@H]2C)cc1,10,x,8,-4,107*
Nc1c(Cl)cc(-c2csc(N3CCCC3c3nc4cc(Cl)c(Cl)cc4n3CCCO)n2)cc1Cl (stereo not drawn),-4,-6,-6,8,-10
CCOC(CCn1c(SCC(=O)NC2CCCC2)nc2ccccc2c1=O)OCC,4,-3,-4,-2,1
CCCC(=O)Nc1ccc2c(c1)OC[C@@H](C)N(C(=O)CC)C[C@H](C)[C@@H](OC)CN(C)C2=O,-10,x,-6,-1,14
COCC(=O)N1C[C@H](C)[C@H](OC)CN(C)C(=O)c2ccc(NC(=O)c3ccccc3)cc2OC[C@H]1C,25,x,2,0,-3
O=[N+]([O-])c1cc(Cl)c2cccnc2c1O,-24,-1,17*,0,-3
O=C(O)c1ccccc1CN1C[C@H]2O[C@H](CNS(=O)(=O)c3ccc(Cl)cc3)CC[C@H]21,x,x,-9,-7,5
Cc1ccc(S(=O)(=O)Nc2ccc3c(c2)CC(=O)N([C@H](C)CO)C[C@H](C)[C@H](CN(C)Cc2ccc(-c4ccccc4)cc2)O3)cc1,4,x,3,-5,-7
CN(C)Cc1cn(CC[C@H]2CC[C@H](NC(=O)Cc3cccnc3)[C@H](CO)O2)nn1,2,x,1,-2,94*
N#Cc1ccc(C(=O)OCC(=O)N2CCN(C(=O)c3ccco3)CC2)cc1,0,6,23*,-3,-1
COc1ccc2nc(SCC(=O)NCc3ccccc3)[nH]c2c1,-10,7,-1,3,-6
COc1ccc(NC(=O)Nc2ccc3c(c2)C(=O)N([C@@H](C)CO)C[C@@H](C)[C@@H](CN(C)C(=O)Nc2ccc(C(F)(F)F)cc2)O3)cc1,-16,x,16*,-1,-8
C[C@@H]1CN([C@H](C)CO)C(=O)c2cccc(NC(=O)CCCCCC(=O)Nc3ccccc3N)c2O[C@@H]1CN(C)Cc1ccccc1,15,x,x,0,-7
O=C(C[C@@H]1CC[C@@H]2[C@H](COC[C@H](O)CN2C(=O)Nc2cc(Cl)cc(Cl)c2)O1)NCC1CC1,-11,x,2,-4,2
Cc1cc(C)c(C(=O)COC(=O)CNC(=O)c2ccccc2C)c(C)c1,-14,4,1,-3,111*
C[C@H]1CN([C@@H](C)CO)C(=O)Cc2cc(NC(=O)C3CCCCC3)ccc2O[C@@H]1CN(C)C(=O)Nc1ccc(C(F)(F)F)cc1,-20,x,-5,4,6
SMILES,INS-1E GSIS act,PDI inh,SIRT5 block,ERp5 inh,S100A4 MyoIIA
CC(C)(C)OC(=O)N1CCC[C@H]1c1nnc(SCc2ccc(Cl)cc2)o1,0,5,-3,20,0
C[C@@H]1CN([C@@H](C)CO)C(=O)c2cccc(NC(=O)Nc3ccc(C(F)(F)F)cc3)c2O[C@H]1CN(C)S(=O)(=O)c1cn(C)cn1,-3,x,-31,-1,3
COc1ccc(-n2c(C)c(C(C)=O)c3cc(OC(C)=O)ccc32)cc1,12,-2,1,1,-3
CO[C@@H]1CN(C)C(=O)c2ccc(NC(=O)NC(C)C)cc2OC[C@@H](C)N(CCC(F)(F)F)C[C@@H]1C,-10,x,7,-4,-11
CCN(CC)C(=O)Cn1cc(C(=O)C(=O)N2CCN(Cc3ccccc3)CC2)c2ccccc21,60*,2,2,-1,-2
CC(=O)N(Cc1cc2cc(C)c(C)cc2n2nnnc12)CC1COCCO1 (stereo not drawn),63*,0,x,x,x
CCCNC(=O)C[C@@H]1CC[C@@H]2[C@@H](COc3ccc(NC(=O)NCC)cc3C(=O)N2C)O1,-3,x,-6,4,-1
Nc1ccc(C(=O)OCc2csc(-c3ccccc3)n2)cc1[N+](=O)[O-],46*,-8,x,x,x
O=c1[nH]c(CCl)nc2cc(-c3ccc(F)cc3)sc12,13,43*,-1,2,14
C[C@@H]1CCCCO[C@H](CN(C)S(=O)(=O)c2ccccc2)[C@H](C)CN([C@@H](C)CO)C(=O)c2cc(NS(=O)(=O)c3ccc(F)cc3)ccc2O1,2,x,8,4,2
O=C(C[C@H]1CC[C@@H]2NC[C@@H](O)COC[C@H]2O1)NCCN1CCCCC1,27,x,x,x,x
CCCCCCCCOC(=O)c1c(CSC(=N)N)n(C)c2cc(Br)c(OC(C)=O)cc12,269*,-10,4,1,-2
COc1ccccc1-n1c(-c2ccccc2)c[n+]2c1CCc1ccccc1-2,-39,12,112*!,0,5
Cc1ccc(CNc2nc(NCc3ccccc3)nc3ccsc23)c(C)c1,196*,0,-1,0,-4
CCN(C[C@H]1[C@@H](c2ccc(-c3ccccc3F)cc2)[C@@H](CO)N1C(C)=O)C(C)=O,-1,x,22*,-4,7
Cc1ccccc1-c1ccnc2[nH]n(-c3ccccc3)c(=O)c12,25,-6,24*,4,-3
Cc1ccc(-c2cnc3c(c2)C(=O)N([C@H](C)CO)C[C@H](C)[C@@H](CN(C)CC2CCCC2)O3)cc1,-14,x,3,4,7
CN(C)c1ccc2c(c1)[C@@H]1C[C@H](CC(=O)NCc3ccc(Cl)cc3)O[C@H](CO)[C@@H]1O2,-8,x,1,-10,-8
CC(C)CC#Cc1ccc2c(c1)O[C@@H](CN(C)S(=O)(=O)c1cccc(F)c1)[C@@H](C)CN([C@@H](C)CO)S2(=O)=O,x,x,20*,1,-2
Cc1ccc(S(=O)(=O)Nc2ccc3c(c2)C(=O)N([C@H](C)CO)C[C@@H](C)[C@@H](CN(C)S(=O)(=O)c2ccc(Cl)cc2)OCCCC[C@@H](C)O3)cc1,7,x,x,x,x
O=C(/C=C/c1ccc(Br)cc1)c1ccc(NC(=O)c2ccco2)cc1,114*,1,x,x,x
Cc1nc2ccccc2c2oc(C(=O)N3CCCC(C)C3)cc12 (stereo not drawn),46*,-8,0,0,8
COc1ccccc1/C=C/C1=NC(=C\C=C/c2ccccc2)/C(=O)O1,4,0,21*,2,3
C[C@@H]1CCCCO[C@H](CN(C)C(=O)Cc2ccccc2)[C@@H](C)CN([C@H](C)CO)C(=O)c2cc(NS(=O)(=O)c3cn(C)cn3)ccc2O1,-8,x,24*,0,1
CC(C)NC(=O)N(C)C[C@@H]1OCc2ccccc2-c2ccccc2C(=O)N([C@H](C)CO)C[C@H]1C,-3,x,-4,0,1
O=C(Nc1ccc2c(c1)[C@H]1C[C@@H](CC(=O)N3CCc4ccccc4C3)O[C@@H](CO)[C@H]1O2)Nc1ccccc1F,-2,x,1,2,0
